According to article PMC3295204 (Journal of Medicinal Chemistry, 2012):

Experiments:
PC-3 cells = experiment: Cell viability; type: cell-based, human; settings: PC-3, 50 μM, 24 h
Cell viability [1] = type: cell-based, human; settings: human, PC-3 cells (androgen-independent prostate cancer cell line)
Cell viability [2] = type: cell-based; settings: human, PWR-1E cells (normal prostatic epithelia cell line)
Cell viability [3] = type: cell-based; settings: human, LNCaP cells (androgen-dependent prostate cancer cell line)
[4] = molecular target: T1, progesterone receptor (PR) (Homo sapiens, UniProt P06401); experiment: TR-FRET SRC1-4 coactivator displacement from progesterone-PR complex; type: biochemical; settings: AR vs PR
T1 sequence (P06401 679-933 limits assumed): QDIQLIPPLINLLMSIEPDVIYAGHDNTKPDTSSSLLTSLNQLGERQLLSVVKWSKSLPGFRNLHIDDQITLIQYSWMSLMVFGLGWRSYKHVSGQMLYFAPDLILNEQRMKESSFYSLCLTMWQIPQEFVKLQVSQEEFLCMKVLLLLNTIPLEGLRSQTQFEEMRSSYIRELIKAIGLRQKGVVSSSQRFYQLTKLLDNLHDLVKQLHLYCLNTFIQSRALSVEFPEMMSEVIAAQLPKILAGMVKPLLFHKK
Outline: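 TR-FRET coactivator-recruitment assay with LBD and Tb anti-GST antibody. Agonist was set at its EC80 from a prior agonist-mode run: DHT for AR-LBD (test compound 100 μM–45 nM), progesterone for PR (100–1 μM). Buffer had 1% DMSO, 5 mM DTT and 0.01% Triton X-100; incubation was 2–4 h at RT in the dark. […] Two experiments in triplicate.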

[5] = system: PSA secretion (AR signaling) in LNCaP cells; experiment: Secreted PSA ELISA in LNCaP cells; type: cell-based, human
Outline: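 Media were renewed every second day, and supernatants collected at day 5 for human PSA sandwich ELISA: sample 2 h at RT, HRP-conjugate antibody 2 h at RT, TMB 30 min, then 2 N H2SO4 stop. OD 450 minus 540 nm was interpolated from a standard curve. Two experiments, SEM n = 4.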

LNCaP cells = experiment: Hormone-dependent cell proliferation in androgen-deprived LNCaP cells; type: cell-based, human
Outline: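 LNCaP cells were androgen-deprived for 48 h in phenol red-free RPMI with 10% charcoal-stripped FBS. They were seeded at 2 × 10^4 cells/mL in triplicate and treated with test compound ± 0.1 nM DHT (0.1% DMSO final), with a vehicle control. Media and treatments were renewed every second day after two PBS washes. Proliferation was read by AlamarBlue at 5 days. Two independent experiments, SEM n = 6.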

SMILES	cell viability (PC-3 cells)	viability at 24 h, 50 µM (Cell viability [1])	viability at 24 h, 50 µM (Cell viability [2])	viability at 24 h, 50 µM (Cell viability [3])	binding selectivity for AR over PR [4]	effect on CPA partial agonist activity (secreted PSA) ([5]; 10 μM, androgen-deprived LNCaP)	effect on DHT-induced PSA secretion ([5]; LNCaP, ELISA)	agonist activity (PSA without hormone stimulation) ([5]; androgen-deprived LNCaP, tested concentrations)	tolerability in LNCaP cells (LNCaP cells; 5 days of treatment at 10 and 20 μM)	effect on DHT-treated cell count (LNCaP cells; 5 days, 10 and 20 μM, 0.1 nM DHT)
CC(=O)O[C@]1(C(C)=O)CC[C@H]2[C@@H]3C=C(Cl)C4=CC(=O)[C@@H]5C[C@@H]5[C@]4(C)[C@H]3CC[C@@]21C [CPA, cyproterone acetate, reference compound]	minor effect									
O=C(N/N=C/c1cc(Br)ccc1O)c1cc2ccccc2cc1O [Compound 4]		50 to 60%	50 to 60%	50 to 60%	approximately 2 fold					
COc1cc(/C=N/NC(=O)c2cc3c(ccc4ccccc43)o2)cc(OC)c1O [Compound 5]					comparable affinity	antagonize CPA partial agonist activity	reduce DHT-induced PSA secretion in a dose–response fashion	no detectable agonist or partial agonist activity	well-tolerated	specific reduction in DHT-treated cell count
